Laboratory results from ChEMBL document CHEMBL2203175, “Discovery and optimization of sulfonyl acrylonitriles as selective, covalent inhibitors of protein phosphatase methylesterase-1” (J Med Chem, 2011).
The source made the active and inactive calls. No cut-off for these calls is given here.

Columns and labels:
[1] = target: Retinoid-inducible serine carboxypeptidase (Homo sapiens) (UniProt Q9HB40); assay: Inhibition of SCPEP1 binding to FP-biotin in [12C][14N]-lysine, arginine and [13C6][15N2]-lysine, arginine labeled HEK293T cells at 20 uM after 1 hr by isotopic activity-based protein profiling-MudPIT assay; type: cell-based; settings: HEK-293T
In short: (§1)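 SILAC HEK 293T: light cells (12C14N-Lys/Arg) treated with compound, heavy cells (13C6 15N2-Lys/Arg) with DMSO, 1 h at 37 °C. Proteomes were mixed 1:1 (0.5 mg each) and labeled with FP-biotin (5 μM, 1 h, 25 °C), then streptavidin-enriched, digested on bead with trypsin, and run by MudPIT. Light/heavy ratios were normalized to a DMSO/DMSO control. Only SHs with ≥2 quantifiable peptides were kept; mean ± SEM across peptides.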

[2] = target: Monoacylglycerol lipase ABHD6 (Homo sapiens) (UniProt Q9BV23); assay: Inhibition of ABHD6 binding to FP-biotin in [12C][14N]-lysine, arginine and [13C6][15N2]-lysine, arginine labeled HEK293T cells at 20 uM after 1 hr by isotopic activity-based protein profiling-MudPIT assay; type: cell-based; settings: HEK-293T; in short: as §1
Sequence of Monoacylglycerol lipase ABHD6 (Homo sapiens) (Q9BV23 whole entry): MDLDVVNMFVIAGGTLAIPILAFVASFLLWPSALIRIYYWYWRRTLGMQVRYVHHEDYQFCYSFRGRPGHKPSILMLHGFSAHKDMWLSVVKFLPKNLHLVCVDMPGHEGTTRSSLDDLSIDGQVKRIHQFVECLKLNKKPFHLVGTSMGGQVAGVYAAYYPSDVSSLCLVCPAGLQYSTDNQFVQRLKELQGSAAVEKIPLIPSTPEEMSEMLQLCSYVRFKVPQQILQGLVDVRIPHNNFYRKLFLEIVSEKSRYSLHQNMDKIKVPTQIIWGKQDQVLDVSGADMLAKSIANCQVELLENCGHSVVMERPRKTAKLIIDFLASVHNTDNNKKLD

[3] = target: Prolyl endopeptidase (Homo sapiens) (UniProt P48147); assay: Inhibition of PREP binding to FP-biotin in [12C][14N]-lysine, arginine and [13C6][15N2]-lysine, arginine labeled HEK293T cells at 20 uM after 1 hr by isotopic activity-based protein profiling-MudPIT assay; type: cell-based; settings: HEK-293T; in short: as §1
Sequence of Prolyl endopeptidase (Homo sapiens) (P48147 whole entry): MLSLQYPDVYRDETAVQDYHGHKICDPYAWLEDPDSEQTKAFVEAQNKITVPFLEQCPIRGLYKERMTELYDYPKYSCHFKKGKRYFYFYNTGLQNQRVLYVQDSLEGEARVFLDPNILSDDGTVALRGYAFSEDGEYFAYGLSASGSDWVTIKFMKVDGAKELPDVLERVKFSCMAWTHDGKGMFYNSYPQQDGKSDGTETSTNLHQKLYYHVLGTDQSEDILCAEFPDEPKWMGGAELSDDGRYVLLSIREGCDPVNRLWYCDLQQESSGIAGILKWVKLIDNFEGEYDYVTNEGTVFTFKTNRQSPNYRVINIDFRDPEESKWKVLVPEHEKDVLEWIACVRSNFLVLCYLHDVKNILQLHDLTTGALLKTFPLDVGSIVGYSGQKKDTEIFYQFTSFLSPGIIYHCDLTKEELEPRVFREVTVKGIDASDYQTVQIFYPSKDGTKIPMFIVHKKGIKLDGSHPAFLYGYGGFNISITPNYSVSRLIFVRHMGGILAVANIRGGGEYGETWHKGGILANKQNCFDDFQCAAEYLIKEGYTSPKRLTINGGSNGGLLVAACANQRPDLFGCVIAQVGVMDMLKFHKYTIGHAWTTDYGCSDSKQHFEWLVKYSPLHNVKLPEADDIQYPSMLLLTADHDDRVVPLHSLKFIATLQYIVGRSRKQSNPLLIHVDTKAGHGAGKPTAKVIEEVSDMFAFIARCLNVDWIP

[4] = target: Neutral cholesterol ester hydrolase 1 (Homo sapiens) (UniProt Q6PIU2); assay: Inhibition of AADACL1 binding to FP-biotin in [12C][14N]-lysine, arginine and [13C6][15N2]-lysine, arginine labeled HEK293T cells at 20 uM after 1 hr by isotopic activity-based protein profiling-MudPIT assay; type: cell-based; settings: HEK-293T; in short: as §1
Sequence of Neutral cholesterol ester hydrolase 1 (Homo sapiens) (Q6PIU2 whole entry): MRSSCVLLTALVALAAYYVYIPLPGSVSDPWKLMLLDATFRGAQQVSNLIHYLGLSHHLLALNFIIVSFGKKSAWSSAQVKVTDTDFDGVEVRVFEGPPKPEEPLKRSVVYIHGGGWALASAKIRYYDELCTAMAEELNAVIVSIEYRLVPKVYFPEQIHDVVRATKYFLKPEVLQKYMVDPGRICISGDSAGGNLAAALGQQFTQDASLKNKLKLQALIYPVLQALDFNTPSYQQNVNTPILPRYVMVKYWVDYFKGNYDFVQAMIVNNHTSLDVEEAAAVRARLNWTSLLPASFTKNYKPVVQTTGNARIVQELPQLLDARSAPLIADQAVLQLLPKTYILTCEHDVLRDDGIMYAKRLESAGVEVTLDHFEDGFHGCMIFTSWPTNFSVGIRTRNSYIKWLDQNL

[5] = target: Lysosomal thioesterase PPT2 (Homo sapiens) (UniProt Q9UMR5); assay: Inhibition of PPT2 binding to FP-biotin in [12C][14N]-lysine, arginine and [13C6][15N2]-lysine, arginine labeled HEK293T cells at 20 uM after 1 hr by isotopic activity-based protein profiling-MudPIT assay; type: cell-based; settings: HEK-293T; in short: as §1
Sequence of Lysosomal thioesterase PPT2 (Homo sapiens) (Q9UMR5 whole entry): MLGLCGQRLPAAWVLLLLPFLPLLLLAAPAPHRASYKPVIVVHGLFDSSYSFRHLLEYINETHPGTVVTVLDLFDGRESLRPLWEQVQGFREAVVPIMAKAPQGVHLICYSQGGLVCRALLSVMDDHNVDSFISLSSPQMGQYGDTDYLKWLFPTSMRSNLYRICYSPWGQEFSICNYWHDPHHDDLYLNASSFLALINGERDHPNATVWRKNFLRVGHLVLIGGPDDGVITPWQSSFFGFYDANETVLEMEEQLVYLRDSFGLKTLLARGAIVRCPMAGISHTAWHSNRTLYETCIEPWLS

[6] = target: T1, Protein phosphatase methylesterase 1 (Homo sapiens) (UniProt Q9Y570); assay: Inhibition of PME1 overexpressed in HEK293T cells assessed as increase in methylated PP2A level at 20 uM after 1 hr by Western blot analysis; type: cell-based; settings: HEK-293T
T1 sequence (whole entry): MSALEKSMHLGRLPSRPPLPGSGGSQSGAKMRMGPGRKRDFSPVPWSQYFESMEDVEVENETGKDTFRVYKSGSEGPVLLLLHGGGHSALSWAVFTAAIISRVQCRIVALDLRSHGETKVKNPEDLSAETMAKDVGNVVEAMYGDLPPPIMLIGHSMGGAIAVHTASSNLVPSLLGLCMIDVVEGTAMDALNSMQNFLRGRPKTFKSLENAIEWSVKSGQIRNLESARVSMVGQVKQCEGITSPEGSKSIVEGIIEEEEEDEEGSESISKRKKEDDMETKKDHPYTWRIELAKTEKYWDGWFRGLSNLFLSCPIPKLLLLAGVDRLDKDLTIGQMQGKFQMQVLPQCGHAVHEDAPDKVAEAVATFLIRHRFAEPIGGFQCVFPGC
In short: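 HEK 293T cells, either stably overexpressing PME-1 or untransfected, treated in medium for 1 h at 37 °C. Total cell extract (2 mg/mL) run on reducing SDS-PAGE (10%) and blotted with demethylated-specific (4b7), methylated-specific (2A10) and total PP2A antibodies, imaged by infrared fluorescence. Mean ± SEM, n = 3, compared against DMSO-treated cells.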

HEK-293T [7] = assay: Effect on chloroacetamide-Rh labeled soluble proteome in HEK293T cells at 100 uM incubated for 1 hr before protein labeling measured after 1 hr relative to control; type: cell-based; settings: Homo sapiens
In short: (§2)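 HEK 293T cells (DMEM, 10% FBS, 37 °C, 5% CO2) given compound in medium for 1 h at 37 °C, washed, scraped, sonicated in PBS pH 7.5. Soluble fraction diluted to 1 mg/mL protein in PBS, labeled with CA-rhodamine or SE-rhodamine (5 μM, 1 h, 25 °C), run on reducing SDS-PAGE (10%), and band intensities read by in-gel fluorescence against DMSO-treated samples.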

[8] = target: Lysosomal Pro-X carboxypeptidase (Homo sapiens) (UniProt P42785); assay: Inhibition of PRCP binding to FP-biotin in[12C][14N]-lysine, arginine and [13C6][15N2]-lysine, arginine labeled HEK293T cells at 20 uM after 1 hr by isotopic activity-based protein profiling-MudPIT assay; type: cell-based; settings: HEK-293T; in short: as §1
[9] = target: Dipeptidyl peptidase 9 (Homo sapiens) (UniProt Q86TI2); assay: Inhibition of DPP9 binding to FP-biotin in[12C][14N]-lysine, arginine and [13C6][15N2]-lysine, arginine labeled HEK293T cells at 20 uM after 1 hr by isotopic activity-based protein profiling-MudPIT assay; type: cell-based; settings: HEK-293T; in short: as §1
Sequence of Dipeptidyl peptidase 9 (Homo sapiens) (Q86TI2 2-863 limits assumed): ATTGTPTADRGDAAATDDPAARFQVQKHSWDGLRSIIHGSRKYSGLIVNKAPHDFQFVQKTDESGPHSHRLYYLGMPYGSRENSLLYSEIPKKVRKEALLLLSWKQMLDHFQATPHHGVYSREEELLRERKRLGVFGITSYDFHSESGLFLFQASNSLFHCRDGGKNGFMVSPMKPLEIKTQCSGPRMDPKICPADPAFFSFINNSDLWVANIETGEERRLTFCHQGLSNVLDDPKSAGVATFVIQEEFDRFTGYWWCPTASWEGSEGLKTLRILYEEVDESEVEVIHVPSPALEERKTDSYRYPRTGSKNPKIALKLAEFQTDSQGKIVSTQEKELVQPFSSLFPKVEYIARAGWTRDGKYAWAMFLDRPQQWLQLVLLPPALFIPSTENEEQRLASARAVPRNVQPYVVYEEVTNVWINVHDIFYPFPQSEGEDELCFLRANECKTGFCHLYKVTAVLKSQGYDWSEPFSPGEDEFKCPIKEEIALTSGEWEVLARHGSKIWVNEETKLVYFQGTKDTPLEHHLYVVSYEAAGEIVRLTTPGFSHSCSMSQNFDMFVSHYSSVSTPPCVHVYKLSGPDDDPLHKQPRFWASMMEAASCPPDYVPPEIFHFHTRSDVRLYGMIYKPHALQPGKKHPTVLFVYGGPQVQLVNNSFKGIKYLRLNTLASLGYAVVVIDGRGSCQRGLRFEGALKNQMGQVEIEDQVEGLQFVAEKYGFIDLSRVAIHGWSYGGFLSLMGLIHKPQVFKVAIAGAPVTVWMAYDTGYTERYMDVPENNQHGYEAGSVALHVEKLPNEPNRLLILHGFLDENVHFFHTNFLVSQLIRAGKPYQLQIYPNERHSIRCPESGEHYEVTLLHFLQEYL

[10] = target: T1, Protein phosphatase methylesterase 1 (Homo sapiens); settings: HEK-293T, 20 uM
[11] = target: Phosphatidylserine lipase ABHD16A (Homo sapiens) (UniProt O95870); assay: Inhibition of BAT5 binding to FP-biotin in [12C][14N]-lysine, arginine and [13C6][15N2]-lysine, arginine labeled HEK293T cells at 20 uM after 1 hr by isotopic activity-based protein profiling-MudPIT assay; type: cell-based; settings: HEK-293T; in short: as §1
Sequence of Phosphatidylserine lipase ABHD16A (Homo sapiens) (O95870 whole entry): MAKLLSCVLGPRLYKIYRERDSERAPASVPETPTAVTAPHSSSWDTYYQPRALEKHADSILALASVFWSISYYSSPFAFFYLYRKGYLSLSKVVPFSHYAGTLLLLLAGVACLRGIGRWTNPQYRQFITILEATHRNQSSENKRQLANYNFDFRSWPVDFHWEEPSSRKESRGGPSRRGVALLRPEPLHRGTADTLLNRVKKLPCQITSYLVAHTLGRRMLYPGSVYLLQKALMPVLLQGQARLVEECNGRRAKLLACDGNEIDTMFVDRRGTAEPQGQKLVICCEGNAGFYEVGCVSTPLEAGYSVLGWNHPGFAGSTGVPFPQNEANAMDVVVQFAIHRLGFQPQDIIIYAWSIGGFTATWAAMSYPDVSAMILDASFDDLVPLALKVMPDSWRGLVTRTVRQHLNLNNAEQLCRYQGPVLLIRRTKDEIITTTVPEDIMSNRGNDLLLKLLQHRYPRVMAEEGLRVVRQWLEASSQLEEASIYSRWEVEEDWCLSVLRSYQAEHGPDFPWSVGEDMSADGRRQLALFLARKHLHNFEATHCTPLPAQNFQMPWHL

HEK-293T [12] = assay: Effect on sulfonate ester-Rh labeled soluble proteome in HEK293T cells at 100 uM incubated for 1 hr before proteome labeling measured after 1 hr relative to control; type: cell-based; settings: Homo sapiens; in short: as §2
[13] = target: Acyl-coenzyme A thioesterase 2, mitochondrial (Homo sapiens) (UniProt P49753); assay: Inhibition of ACOT2 binding to FP-biotin in [12C][14N]-lysine, arginine and [13C6][15N2]-lysine, arginine labeled HEK293T cells at 20 uM after 1 hr by isotopic activity-based protein profiling-MudPIT assay; type: cell-based; settings: HEK-293T; in short: as §1
[14] = target: Prolyl endopeptidase-like (Homo sapiens) (UniProt Q4J6C6); assay: Inhibition of PREPL binding to FP-biotin in [12C][14N]-lysine, arginine and [13C6][15N2]-lysine, arginine labeled HEK293T cells at 20 uM after 1 hr by isotopic activity-based protein profiling-MudPIT assay; type: cell-based; settings: HEK-293T; in short: as §1
[15] = target: Calcium-independent phospholipase A2-gamma (Homo sapiens) (UniProt Q9NP80); assay: Inhibition of PNPLA8 binding to FP-biotin in [12C][14N]-lysine, arginine and [13C6][15N2]-lysine, arginine labeled HEK293T cells at 20 uM after 1 hr by isotopic activity-based protein profiling-MudPIT assay; type: cell-based; settings: HEK-293T; in short: as §1
Sequence of Calcium-independent phospholipase A2-gamma (Homo sapiens) (Q9NP80 whole entry): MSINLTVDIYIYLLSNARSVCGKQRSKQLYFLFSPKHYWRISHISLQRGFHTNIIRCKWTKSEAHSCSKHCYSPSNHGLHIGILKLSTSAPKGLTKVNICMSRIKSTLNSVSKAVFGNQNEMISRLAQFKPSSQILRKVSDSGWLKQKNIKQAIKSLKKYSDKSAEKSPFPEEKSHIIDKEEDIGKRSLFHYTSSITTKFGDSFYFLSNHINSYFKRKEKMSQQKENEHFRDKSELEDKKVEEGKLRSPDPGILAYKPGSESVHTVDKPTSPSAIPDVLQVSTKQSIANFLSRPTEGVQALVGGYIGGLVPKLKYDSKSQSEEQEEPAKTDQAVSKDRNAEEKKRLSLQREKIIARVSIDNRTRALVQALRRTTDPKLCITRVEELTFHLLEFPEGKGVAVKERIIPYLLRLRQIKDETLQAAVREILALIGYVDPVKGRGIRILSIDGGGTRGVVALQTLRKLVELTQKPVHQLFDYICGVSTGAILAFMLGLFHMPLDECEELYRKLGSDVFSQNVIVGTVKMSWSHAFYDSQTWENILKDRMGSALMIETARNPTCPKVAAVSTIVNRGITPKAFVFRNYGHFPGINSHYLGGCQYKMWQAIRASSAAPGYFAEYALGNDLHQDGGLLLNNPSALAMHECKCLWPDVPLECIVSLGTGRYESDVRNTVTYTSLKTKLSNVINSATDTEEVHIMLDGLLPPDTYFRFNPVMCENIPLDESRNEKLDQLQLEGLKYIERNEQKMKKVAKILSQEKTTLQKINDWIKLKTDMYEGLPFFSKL

[16] = target: Dipeptidyl peptidase 8 (Homo sapiens) (UniProt Q6V1X1); assay: Inhibition of DPP8 binding to FP-biotin in [12C][14N]-lysine, arginine and [13C6][15N2]-lysine, arginine labeled HEK293T cells at 20 uM after 1 hr by isotopic activity-based protein profiling-MudPIT assay; type: cell-based; settings: HEK-293T; in short: as §1
Sequence of Dipeptidyl peptidase 8 (Homo sapiens) (Q6V1X1 whole entry, looked up): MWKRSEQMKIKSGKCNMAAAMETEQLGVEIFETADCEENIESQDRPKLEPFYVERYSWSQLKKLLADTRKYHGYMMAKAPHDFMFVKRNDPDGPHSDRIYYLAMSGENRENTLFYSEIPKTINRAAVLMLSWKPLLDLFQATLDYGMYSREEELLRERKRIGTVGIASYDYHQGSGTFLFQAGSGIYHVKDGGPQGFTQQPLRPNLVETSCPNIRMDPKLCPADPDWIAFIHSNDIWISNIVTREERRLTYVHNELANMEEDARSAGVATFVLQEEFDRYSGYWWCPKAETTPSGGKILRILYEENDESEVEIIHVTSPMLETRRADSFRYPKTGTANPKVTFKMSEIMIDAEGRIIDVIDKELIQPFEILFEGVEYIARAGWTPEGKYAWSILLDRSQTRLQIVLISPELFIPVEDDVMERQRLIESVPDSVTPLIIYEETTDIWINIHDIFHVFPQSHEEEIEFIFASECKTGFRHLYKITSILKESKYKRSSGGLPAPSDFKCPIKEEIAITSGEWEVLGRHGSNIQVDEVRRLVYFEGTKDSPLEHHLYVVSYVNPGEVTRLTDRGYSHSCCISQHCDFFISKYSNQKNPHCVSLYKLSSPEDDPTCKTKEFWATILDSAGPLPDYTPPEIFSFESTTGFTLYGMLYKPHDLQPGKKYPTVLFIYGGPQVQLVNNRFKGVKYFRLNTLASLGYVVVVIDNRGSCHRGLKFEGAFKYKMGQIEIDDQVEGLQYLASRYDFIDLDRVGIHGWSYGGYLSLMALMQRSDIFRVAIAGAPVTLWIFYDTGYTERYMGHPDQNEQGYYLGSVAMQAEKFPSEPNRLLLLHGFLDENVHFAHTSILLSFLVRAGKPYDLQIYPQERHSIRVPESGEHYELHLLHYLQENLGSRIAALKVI

inhibition [1]: inactive
inhibition [2]: inactive
inhibition [3]: inactive
inhibition [4]: inactive
inhibition [5]: inactive
inhibition [6]: Active
inhibition [8]: inactive
inhibition [9]: inactive
inhibition [10]: Active
inhibition [11]: inactive
inhibition [13]: inactive
inhibition [14]: inactive
inhibition [15]: inactive
inhibition [16]: inactive
Structure (SMILES): N#C/C(=C\c1cccn1S(=O)(=O)c1cccc([N+](=O)[O-])c1)S(=O)(=O)c1ccc(F)cc1
Activity (HEK-293T [7]): inactive
Activity (HEK-293T [12]): inactive
